In assay [1] the target is T1, 3-oxo-5-alpha-steroid 4-dehydrogenase 1 (Homo sapiens, UniProt P18405).
T1 sequence (P18405 whole entry): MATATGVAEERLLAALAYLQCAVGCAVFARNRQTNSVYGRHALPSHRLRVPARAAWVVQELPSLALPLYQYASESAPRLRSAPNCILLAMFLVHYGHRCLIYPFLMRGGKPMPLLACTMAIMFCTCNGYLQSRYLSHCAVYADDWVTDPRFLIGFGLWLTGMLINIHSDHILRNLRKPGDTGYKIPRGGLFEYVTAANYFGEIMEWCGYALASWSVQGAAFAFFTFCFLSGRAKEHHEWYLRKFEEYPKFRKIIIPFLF
Kind of assay: In vitro inhibitory activity against human type 1 5-alpha reductase. In outline: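 Used microsomes from baculovirus-infected SF-9 cells expressing recombinant human type 1 5AR, at final enzyme 0.05–5 nM. Buffer at pH 7 and 37 °C contained an NADPH-regenerating system. Inhibitor was preincubated 10 min before adding 100 nM [3H]testosterone.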

In assay [2] the target is T2, 3-oxo-5-alpha-steroid 4-dehydrogenase 2 (Homo sapiens, UniProt P31213).
T2 sequence (P31213 whole entry): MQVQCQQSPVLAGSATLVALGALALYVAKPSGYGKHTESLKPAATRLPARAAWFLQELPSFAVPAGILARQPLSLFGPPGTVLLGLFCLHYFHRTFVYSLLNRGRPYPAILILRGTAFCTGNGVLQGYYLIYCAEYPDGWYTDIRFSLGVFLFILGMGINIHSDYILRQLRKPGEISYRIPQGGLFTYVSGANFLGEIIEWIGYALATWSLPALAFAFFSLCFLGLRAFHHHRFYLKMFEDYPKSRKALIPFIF
Kind of assay: In vitro inhibitory activity against human type 2 5-alpha reductase.

The nature of assay [3]: In vitro inhibitory activity against human adrenal 3-beta hydroxy-delta 5-teroid isomerase. Summed up: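 Microsomes were prepared from human adrenal tissue by homogenization and differential centrifugation. Inhibitor in 50% DMSO was preincubated 10 min at 37 °C in 100 mM potassium phosphate pH 7.5 with 1 mM NAD+. The reaction was started with 100 nM [3H]DHEA and quenched in ethanol after 15 min. DHEA-to-androstenedione conversion was measured by radio-HPLC.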

SMILES strings stand for the structures.

In the case of `CCCN1CC2C(CC[C@@]3(C)C2CC[C@@H]3C(=O)NC(c2ccccc2)c2ccccc2)[C@@]2(C)C=CC(=O)C=C12` (some centres undefined), the Ki – broadly, the dissociation constant of the complex between target and ligand, obtained from inhibition or displacement – worked out at 340 nM in assay [1] and 180 nM in assay [3]. 1.3 nM corresponded to half-maximal inhibition in assay [2] (IC50).

On to `C[C@]12CCC(=O)C=C1NCC1C2CC[C@@]2(C)C1CC[C@@H]2C(=O)N1CCCCC1` (some centres undefined), for which the Ki in assay [1] was determined as 85 nM; in assay [3], 110 nM.

In the case of `CCN(CC)C(=O)[C@H]1CCC2C3CNC4=C(I)C(=O)CC[C@]4(C)C3CC[C@@]21C` (some centres undefined), the Ki in assay [1] worked out at 690 nM; in assay [3], 15 nM.

For `CCCCCCCCC(=O)[C@H]1CCC2C3CNC4=CC(=O)CC[C@]4(C)C3CC[C@@]21C` (some centres undefined), the Ki was found to be 1 nM in assay [1] and 7.5 nM in assay [3]. Also, the IC50 (commonly the concentration that gives 50% inhibition) in assay [2] is under 0.1 nM.

In the case of `CC(C)CC(=O)[C@H]1CCC2C3CNC4=CC(=O)CC[C@]4(C)C3CC[C@@]21C` (some centres undefined), the half-inhibitory concentration (IC50) in assay [2] is under 0.1 nM. This compound also gave a Ki in assay [3] of 10 nM.

Take `CC(C)(C)NC(=O)[C@H]1CCC2C3CN=C4C=C(O)C5CC5[C@]4(C)C3CC[C@@]21C` (some centres undefined): the Ki in assay [1] stood at 49000 nM; in assay [3], 300 nM. Half-maximal inhibition in assay [2] (IC50) was put at 4.4 nM.

On to `CCN(CC)C(=O)[C@H]1CCC2C3CN=C4C=C(O)C5CC5[C@]4(C)C3CC[C@@]21C` (some centres undefined), for which the results for the Ki in assay [1] and in assay [3] were 14000 nM and 95 nM, respectively. The half-inhibitory concentration (IC50) in assay [2] turned out to be 1.8 nM.

Turning to `CCN(CC)C(=O)[C@H]1CCC2C3CN(C#N)C4=CC(=O)CC[C@]4(C)C3CC[C@@]21C` (some centres undefined), the Ki in assay [1] stood at 8300 nM; in assay [3], 1500 nM. The compound further returned an IC50 in assay [2] of 42 nM.

`CCN(CC)C(=O)[C@H]1CCC2C3CN(CC(=O)O)C4=CC(=O)CC[C@]4(C)C3CC[C@@]21C` (some centres undefined): the Ki in assay [1] turned out to be 10000 nM; in assay [3] it was 180 nM. In assay [2], this compound returned an IC50 of 1500 nM.

In the case of `CCN(CC)C(=O)[C@H]1CCC2C3CNC4=CC(=O)C(C)C[C@]4(C)C3CC[C@@]21C` (some centres undefined), the Ki in assay [1] stood at 3500 nM; in assay [3] it was 510 nM. In assay [2], this compound came in with an IC50 of 3.4 nM.

For `CON(C)C(=O)[C@H]1CCC2C3CNC4=CC(=O)CC[C@]4(C)C3CC[C@@]21C` (some centres undefined), in assay [3], the Ki was found to be 50 nM. This lies in the double-digit nanomolar range.

In the case of `CC(C)c1cc(C(C)C)c(C(=O)[C@H]2CCC3C4CNC5=CC(=O)CC[C@]5(C)C4CC[C@@]32C)c(C(C)C)c1` (some centres undefined), the Ki in assay [1] was determined as 280 nM; in assay [3] it was 1900 nM. Also, in assay [2], the IC50 is 0.5 nM.

`CN1CC2C(CC[C@@]3(C)C2CC[C@@H]3C(=O)NC23CC4CC(CC(C4)C2)C3)[C@@]2(C)C=CC(=O)C=C12` (some centres undefined): the Ki in assay [1] came to 280 nM; in assay [3], 62 nM. For the same compound, the 50% inhibitory concentration (IC50) in assay [2] was 0.3 nM.

On to `CC(C)(C)NC(=O)[C@H]1CCC2C3CNC4=CC(=O)CC[C@]4(C)C3CC[C@@]21C` (some centres undefined), for which, in assay [3], the Ki came out at 150 nM.

Take `CCN(CC)C(=O)[C@H]1CCC2C3CN(C)C4=C(C)C(=O)CC[C@]4(C)C3CC[C@@]21C` (some centres undefined): the values for the Ki in assay [1] and in assay [3] were 82 nM and 11 nM, respectively.

Turning to `CCCCN1CC2C(CC[C@@]3(C)C2CC[C@@H]3C(=O)N(CC)CC)[C@@]2(C)CCC(=O)C=C12` (some centres undefined), the Ki in assay [1] was 7800 nM; in assay [3], 3600 nM.

As for `CN1CC2C(CC[C@@]3(C)C2CC[C@@H]3C(=O)NC23CC4CC(CC(C4)C2)C3)[C@@]2(C)CCC(=O)C(Br)=C12` (some centres undefined), the Ki in assay [1] is 8.6 nM; in assay [3], 8.3 nM. In assay [2], this compound came in with an IC50 of 1.7 nM.

On to `CCN(CC)C(=O)[C@H]1CCC2C3CNC4=C(Cl)C(=O)CC[C@]4(C)C3CC[C@@]21C` (some centres undefined), for which the figures for the Ki in assay [1] and in assay [3] were 51 nM and 27 nM, respectively.

Take `C[C@]12CCC(=O)C=C1NCC1C2CC[C@@]2(C)C1CC[C@@H]2C(=O)c1c(F)cccc1F` (some centres undefined): the Ki in assay [1] is 39 nM; in assay [3] it was 11 nM. In assay [2], this compound yielded an IC50 of under 0.1 nM.

For the compound `CC(C)(C)NC(=O)[C@H]1CCC2C3CNC4=CC(=O)C=C[C@]4(C)C3CC[C@@]21C` (some centres undefined), the Ki in assay [1] amounted to 2400 nM; in assay [3], 2200 nM. In assay [2], this compound gave a 50% inhibitory concentration (IC50) of 1.8 nM.

Consider `CCN(CC)C(=O)[C@H]1CCC2C3CNC4=CC(=O)C=C[C@]4(C)C3CC[C@@]21C` (some centres undefined), for which the values for the Ki in assay [1] and in assay [3] were 5800 nM and 80 nM, respectively. The 50% inhibitory concentration (IC50) in assay [2] came to 3.5 nM.

For `CC1=C2N(C)CC3C(CC[C@@]4(C)C3CC[C@@H]4C(=O)NC(C)(C)C)[C@@]2(C)CCC1=O` (some centres undefined), the Ki is 60 nM in assay [1] and 23 nM in assay [3].

Consider `CC(C)CC(=O)[C@H]1CCC2C3CNC4=C(Br)C(=O)CC[C@]4(C)C3CC[C@@]21C` (some centres undefined), for which the figures for the Ki in assay [1] and in assay [3] were 3.2 nM and 2.3 nM, respectively.

`C[C@]12CCC(=O)C=C1NCC1C2CC[C@@]2(C)C1CC[C@@H]2C(=O)NN(c1ccccc1)c1ccccc1` (some centres undefined) showed a Ki in assay [3] of 160 nM.

The compound `C[C@]12CCC(=O)C=C1NCC1C2CC[C@@]2(C)C1CC[C@@H]2C(=O)N1CCNCC1` (some centres undefined) displayed a Ki in assay [3] of 220 nM.

In the case of `CCN(CC)C(=O)[C@H]1CCC2C3CN(Cc4ccccc4)C4=CC(=O)CC[C@]4(C)C3CC[C@@]21C` (some centres undefined), the Ki was found to be 10000 nM in assay [1] and 16000 nM in assay [3].

For the compound `CCN(CC)C(=O)[C@H]1CCC2C3CNC4=C(CN(C)C)C(=O)CC[C@]4(C)C3CC[C@@]21C` (some centres undefined), the Ki was found to be 10000 nM in assay [1] and 1200 nM in assay [3]. In assay [2], it took 170 nM to reach half-maximal inhibition (IC50).

As for `CCN(CC)C(=O)[C@H]1CCC2C3CN(C(C)C)C4=CC(=O)CC[C@]4(C)C3CC[C@@]21C` (some centres undefined), the inhibition constant Ki in assay [1] was 3400 nM; in assay [3], 1100 nM. In addition, the IC50 in assay [2] turned out to be 4.9 nM.

Turning to `CCN(CC)C(=O)[C@H]1CCC2C3CN(CC)C4=CC(=O)CC[C@]4(C)C3CC[C@@]21C` (some centres undefined), the Ki in assay [1] is 1300 nM; in assay [3], 49 nM.

On to `CCN(CC)C(=O)[C@H]1CCC2C3CN(C)C4=CC(=O)C=C[C@]4(C)C3CC[C@@]21C` (some centres undefined), for which the Ki in assay [1] came to 1300 nM; in assay [3], 22 nM. This compound came in with an IC50 in assay [2] of 5.7 nM.

Regarding `CCCCCCN1CC2C(CC[C@@]3(C)C2CC[C@@H]3C(=O)N(CC)CC)[C@@]2(C)CCC(=O)C=C12` (some centres undefined), the values for the Ki in assay [1] and in assay [3] were 5900 nM and 11000 nM, respectively.

In assay [3], `COC(=O)[C@H]1CCC2C3CNC4=CC(=O)CC[C@]4(C)C3CC[C@@]21C` (some centres undefined) came in with a Ki of 12 nM.

`C[C@]12CCC(=O)C=C1NCC1C2CC[C@@]2(C)C1CC[C@@H]2C(=O)N1CCOCC1` (some centres undefined) yielded a Ki in assay [3] of 190 nM. This Ki lies about 16-fold higher than the previous one.

As to `CCCN1CC2C(CC[C@@]3(C)C2CC[C@@H]3C(=O)N(CC)CC)[C@@]2(C)CCC(=O)C=C12` (some centres undefined), the Ki in assay [1] amounted to 24000 nM; in assay [3], 520 nM.

On to `CC(C)(C)N(O)C(=O)[C@H]1CCC2C3CNC4=CC(=O)CC[C@]4(C)C3CC[C@@]21C` (some centres undefined), for which the Ki in assay [1] amounted to 38 nM; in assay [3], 62 nM.

For the compound `C[C@]12CCC(=O)C=C1NCC1C2CC[C@@]2(C)C1CC[C@@H]2C(=O)N1CCSCC1` (some centres undefined), the Ki in assay [3] stood at 31 nM.

In the case of `CCN(CC)C(=O)[C@H]1CCC2C3CN(C)C4=CC(=O)C5CC5[C@]4(C)C3CC[C@@]21C` (some centres undefined), the Ki in assay [1] came to 10000 nM; in assay [3], 10 nM.

Take `CCCC(=O)[C@H]1CCC2C3CNC4=CC(=O)CC[C@]4(C)C3CC[C@@]21C` (some centres undefined): the Ki in assay [1] was 12 nM; in assay [3], 11 nM.

`CCN(CC)C(=O)[C@H]1CCC2C3CNC4=CC(=O)CC[C@]4(C)C3CC[C@@]21C` (some centres undefined) showed a Ki in assay [3] of 60 nM.

In the case of `C[C@]12CCC(=O)C=C1NCC1C2CC[C@@]2(C)C1CC[C@@H]2C(=O)NC(C1CCCCC1)C1CCCCC1` (some centres undefined), in assay [3], the affinity corresponds to a Ki of 4000 nM.

In assay [2], `C[C@]12CCC(=O)C=C1NCC1C2CC[C@@]2(C)C1CC[C@@H]2C(=O)NC(c1ccccc1)(c1ccccc1)c1ccccc1` (some centres undefined) came in with an IC50 of under 0.1 nM. The affinity in assay [3], expressed as Ki, was 100 nM.

Values taken from ChEMBL document CHEMBL1127590 (J Med Chem, 1994).
